Data as given in ChEMBL document CHEMBL2163243, “Metaproterenol, isoproterenol, and their bisdimethylcarbamate derivatives as human cholinesterase inhibitors” (J Med Chem, 2012).

How the values were obtained:
Cholinesterase [1] = target: T1, Cholinesterase (Homo sapiens, UniProt P06276); assay: Inhibition of human BChE D70G mutant usual-atypical heterozygous variant using propionylthiocholine as substrate assessed as inhibition rate constant incubated up to 30 mins prior to substrate addition by Ellman's method
Procedure, shortened: (§1)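 BChE from heparinized human donor plasma (centrifuged supernatant, phenotyped), unpurified, diluted 150 - 300 times in phosphate buffer. Enzyme incubated ≤30 min with carbamate in 0.1 M phosphate buffer pH 7.4, 25 °C. Reaction stopped with PTCh (4.0 mM final) and residual activity read by Ellman (DTNB 0.3 mM final, 412 nm). At least three carbamate concentrations, at least two experiments. First-order constants from ln(v0/vi) vs time; ki = kmax/Ki.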
Target sequence in this assay (P06276 29-602 limits assumed): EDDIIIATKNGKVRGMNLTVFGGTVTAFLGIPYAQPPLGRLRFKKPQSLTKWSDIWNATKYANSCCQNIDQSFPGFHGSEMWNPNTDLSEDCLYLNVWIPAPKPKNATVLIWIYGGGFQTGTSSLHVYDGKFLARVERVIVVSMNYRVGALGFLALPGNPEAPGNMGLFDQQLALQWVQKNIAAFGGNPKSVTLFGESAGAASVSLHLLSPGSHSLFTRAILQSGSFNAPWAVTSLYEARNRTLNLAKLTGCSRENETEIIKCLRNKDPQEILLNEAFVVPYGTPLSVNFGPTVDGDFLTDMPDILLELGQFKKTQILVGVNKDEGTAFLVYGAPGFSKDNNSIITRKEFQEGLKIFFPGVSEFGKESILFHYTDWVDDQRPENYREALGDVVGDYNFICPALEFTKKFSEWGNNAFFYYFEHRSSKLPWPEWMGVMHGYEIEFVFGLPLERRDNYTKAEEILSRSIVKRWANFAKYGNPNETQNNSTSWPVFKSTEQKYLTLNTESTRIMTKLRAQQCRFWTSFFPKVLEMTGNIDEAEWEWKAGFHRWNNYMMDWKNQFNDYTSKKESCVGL

Acetylcholinesterase [2] = target: T2, Acetylcholinesterase (Homo sapiens, UniProt P22303); assay: Inhibition of human AChE using acetylthiocholine as substrate assessed as inhibition rate constant by Ellman's method
Cholinesterase [3] = target: T1, Cholinesterase; assay: Inhibition of human BChE D70G/T243M/G390V mutant atypical-fluoride resistant heterozygous variant using propionylthiocholine as substrate assessed as inhibition rate constant incubated up to 30 mins prior to substrate addition by Ellman's method; procedure, shortened: as §1
Target sequence in this assay (P06276 29-602 limits assumed): as above

Cholinesterase [4] = target: T1, Cholinesterase; assay: Inhibition of human BChE usual homozygous variant using propionylthiocholine as substrate assessed as inhibition rate constant incubated up to 30 mins prior to substrate addition by Ellman's method; procedure, shortened: as §1
Target sequence in this assay (P06276 29-602 limits assumed, stated change not applied): as the sequence (P06276 29-602 limits assumed) above

Cholinesterase [5] = target: Cholinesterase (Homo sapiens, UniProt P06276, T271M/G418V); assay: Inhibition of human BChE T243M/G390V mutant fluoride-resistant homozygous variant using propionylthiocholine as substrate assessed as inhibition rate constant incubated up to 30 mins prior to substrate addition by Ellman's method; procedure, shortened: as §1
Cholinesterase [6] = target: Cholinesterase (Homo sapiens, UniProt P06276, D98G); assay: Inhibition of human BChE D70G mutant atypical homozygous variant using propionylthiocholine as substrate assessed as inhibition rate constant incubated up to 30 mins prior to substrate addition by Ellman's method; procedure, shortened: as §1
Acetylcholinesterase [7] = target: T2, Acetylcholinesterase; assay: Inhibition of human AChE using acetylthiocholine as substrate by Ellman's method
Cholinesterase [8] = target: T1, Cholinesterase; assay: Inhibition of human BChE D70G mutant atypical homozygous variant using propionylthiocholine as substrate by Ellman's method; settings: TDE = time-dependent effect
Procedure, shortened: (§2)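 Reversible inhibition of plasma BChE (phenotyped donor plasma, diluted 150 - 300 times) measured at several PTCh concentrations, with and without inhibitor (0.5 mM - 10 mM). Ellman read-out at 412 nm, DTNB 0.3 mM final, 0.1 M phosphate pH 7.4, 25 °C. Ki,app per substrate concentration from the Hunter-Downs equation by linear regression. Y-intercept gives K(I) and x-intercept gives K(S).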
Target sequence in this assay (P06276 whole entry): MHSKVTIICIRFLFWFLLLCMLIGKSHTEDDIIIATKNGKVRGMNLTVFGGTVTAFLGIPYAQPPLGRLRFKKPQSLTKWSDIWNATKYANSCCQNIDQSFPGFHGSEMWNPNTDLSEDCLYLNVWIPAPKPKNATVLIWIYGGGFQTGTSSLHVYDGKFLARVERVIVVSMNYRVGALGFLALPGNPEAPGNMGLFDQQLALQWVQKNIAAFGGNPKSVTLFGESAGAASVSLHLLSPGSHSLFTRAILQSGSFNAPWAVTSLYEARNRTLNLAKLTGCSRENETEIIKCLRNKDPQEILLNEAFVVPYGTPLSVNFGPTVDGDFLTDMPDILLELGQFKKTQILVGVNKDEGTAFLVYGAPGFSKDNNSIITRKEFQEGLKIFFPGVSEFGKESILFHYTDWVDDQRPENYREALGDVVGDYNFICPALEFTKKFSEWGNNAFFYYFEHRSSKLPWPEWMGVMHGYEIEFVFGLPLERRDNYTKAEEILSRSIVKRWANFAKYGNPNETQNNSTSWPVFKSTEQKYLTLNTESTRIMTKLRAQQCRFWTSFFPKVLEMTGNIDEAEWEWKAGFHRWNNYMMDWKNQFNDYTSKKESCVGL

Cholinesterase [9] = target: T1, Cholinesterase; assay: Inhibition of human BChE D70G/T243M/G390V mutant atypical-fluoride resistant heterozygous variant using propionylthiocholine as substrate by Ellman's method; settings: TDE = time-dependent effect; procedure, shortened: as §2
Target sequence in this assay (P06276 whole entry): as above

Cholinesterase [10] = target: T1, Cholinesterase; assay: Inhibition of human BChE D70G mutant usual-atypical heterozygous variant using propionylthiocholine as substrate by Ellman's method; settings: TDE = time-dependent effect; procedure, shortened: as §2
Target sequence in this assay (P06276 whole entry): as above

Cholinesterase [11] = target: T1, Cholinesterase; assay: Inhibition of human BChE usual homozygous variant using propionylthiocholine as substrate by Ellman's method; settings: TDE = time-dependent effect; procedure, shortened: as §2
Target sequence in this assay (P06276 whole entry): as above

Cholinesterase [12] = target: T1, Cholinesterase; assay: Inhibition of human BChE T243M/G390V mutant fluoride-resistant homozygous variant using propionylthiocholine as substrate by Ellman's method; settings: TDE = time-dependent effect; procedure, shortened: as §2
Target sequence in this assay (P06276 whole entry): as above

Homo sapiens [13] = species on record: Homo sapiens; assay: Selectivity ratio of apparent dissociation constant for enzyme-inhibitor complex for human AChE to apparent dissociation constant for enzyme-inhibitor complex for human BChE T243M/G390V mutant fluoride-resistant homozygous variant
Procedure, shortened: (§3)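 Human plasma BChE (phenotyped variants) and hemolysed erythrocyte AChE were used unpurified, with plasma diluted 150-300x and erythrocytes 600x. Activity was read by the Ellman method at 412 nm (DTNB 0.3 mM final) in 0.1 M phosphate, pH 7.4, 25 °C. Substrate was PTCh for BChE and ATCh for AChE, each at several concentrations, with inhibitor at 0.5-10 mM. Ki is the y-intercept of a Hunter-Downs linear regression.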

Homo sapiens [14] = species on record: Homo sapiens; assay: Selectivity ratio of apparent dissociation constant for enzyme-inhibitor complex for human AChE to apparent dissociation constant for enzyme-inhibitor complex for human BChE D70G mutant atypical homozygous variant; procedure, shortened: as §3
Cholinesterase [15] = target: T1, Cholinesterase; assay: Binding affinity to human BChE D70G mutant atypical homozygous variant relative to terbutaline
Target sequence in this assay (P06276 whole entry): as above

T2 sequence (P22303 whole entry): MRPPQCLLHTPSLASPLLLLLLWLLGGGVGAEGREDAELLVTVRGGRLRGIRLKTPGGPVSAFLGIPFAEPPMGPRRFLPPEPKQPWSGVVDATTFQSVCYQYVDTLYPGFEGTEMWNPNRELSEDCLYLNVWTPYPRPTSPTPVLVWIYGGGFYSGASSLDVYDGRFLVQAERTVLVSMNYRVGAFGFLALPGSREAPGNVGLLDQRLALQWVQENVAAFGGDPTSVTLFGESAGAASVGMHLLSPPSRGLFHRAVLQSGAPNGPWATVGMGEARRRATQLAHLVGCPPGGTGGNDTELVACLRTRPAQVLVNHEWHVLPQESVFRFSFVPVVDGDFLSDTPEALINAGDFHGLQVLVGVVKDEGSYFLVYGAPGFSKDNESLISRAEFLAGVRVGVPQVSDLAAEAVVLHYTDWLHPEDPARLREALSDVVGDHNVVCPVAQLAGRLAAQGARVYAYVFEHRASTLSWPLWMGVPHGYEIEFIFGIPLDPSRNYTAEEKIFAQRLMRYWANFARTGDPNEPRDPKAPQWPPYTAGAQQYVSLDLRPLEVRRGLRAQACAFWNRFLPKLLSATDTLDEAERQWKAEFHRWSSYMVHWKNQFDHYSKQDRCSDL
Cholinesterase (Homo sapiens, UniProt P06276, T271M/G418V), sequence (P06276 29-602 T271M/G418V limits assumed): as the sequence (P06276 29-602 limits assumed) above, with T243M, G390V counted along it
Cholinesterase (Homo sapiens, UniProt P06276, D98G), sequence (P06276 29-602 D98G limits assumed): as the sequence (P06276 29-602 limits assumed) above, with D70G counted along it

Compound | bimolecular inhibition rate constant (ki) (Cholinesterase [1]) [×10³ /M/min] | Inhibition rate constant (Acetylcholinesterase [2]) [×10³ /M/min] | Carbamylation rate constant (ki) (Cholinesterase [3]) [×10³ /M/min] | bimolecular inhibition rate constant (ki) (Cholinesterase [4]) [×10³ /M/min] | bimolecular inhibition rate constant (ki) (Cholinesterase [5]) [×10³ /M/min] | bimolecular inhibition rate constant (ki) (Cholinesterase [6]) [×10³ /M/min] | Ki (Acetylcholinesterase [7]) [µM] | inhibition (Cholinesterase [8]) | inhibition (Cholinesterase [9]) | inhibition (Cholinesterase [10]) | inhibition (Cholinesterase [11]) | inhibition (Cholinesterase [12]) | Selectivity ratio (Homo sapiens [13]) | Selectivity ratio (Homo sapiens [14]) | Ratio (Cholinesterase [15])
CC(C)NC[C@H](O)c1cc(OC(=O)N(C)C)cc(OC(=O)N(C)C)c1.Cl | 2200 | 4.7 | 550 | 3200 | 1100 | 76 | 390 | – | – | – | – | – | – | – | –
CC(C)NC[C@H](O)c1ccc(OC(=O)N(C)C)c(OC(=O)N(C)C)c1.Cl | 210 | 2.7 | 100 | 340 | 150 | 31 | 1200 | – | – | – | – | – | – | – | –
CC(C)NCC(O)c1cc(OC(=O)N(C)C)cc(OC(=O)N(C)C)c1.Cl (racemic) | 1400 | 2.3 | 440 | 2200 | 600 | 40 | 710 | tde | tde | tde | tde | tde | – | – | –
CC(C)NCC(O)c1ccc(OC(=O)N(C)C)c(OC(=O)N(C)C)c1.Cl (racemic) | 160 | 2.5 | 87 | 200 | 140 | 21 | 1400 | tde | tde | tde | tde | tde | – | – | –
CC(C)NCC(O)c1cc(O)cc(O)c1 (racemic) | – | – | – | – | – | – | – | – | – | – | – | – | 4 | 4 | –
CC(C)NCC(O)c1ccc(O)c(O)c1 (racemic) | – | – | – | – | – | – | – | – | – | – | – | – | 4 | 4 | 2
